Our source for the IC50 and Activity values is ChEMBL document CHEMBL2157988, “Isolation, characterization and cytotoxic activity of benzophenone glucopyranosides from Mahkota Dewa (Phaleria macrocarpa (Scheff.) Boerl)” (Bioorg Med Chem Lett, 2012).

For orientation: IC50 means the point on the concentration scale where inhibition reaches its midpoint. High values mean lower potency, low ones higher potency.

Type in all cases: functional, cell-based
One experiment concerns PC-3. Kind of experiment: Cytotoxicity against human PC3 cells after 72 hrs by SRB assay. Conditions: PC-3, 72 h. The method in brief: (§1)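 Cells in DMEM with 10% FBS and 1% penicillin/streptomycin; log-phase cells trypsinized and seeded at 5000 cells/well. DMSO stocks diluted 1000-fold in medium (<0.1% DMSO); final 100 down to 1.5625 μM in twofold steps, 72 h. Fixed with 50% TCA, stained 0.4% SRB, solubilized in 10 mM Tris base pH 10.5, OD 515 nm; IC50 calculated.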

A short description of experiment [1]: Cytotoxicity against human EC109 cells after 72 hrs by SRB assay. Conditions: ECa-109, 72 h. The method in brief: as §1
Background: In SRB staining, fixed cells bind dye roughly in proportion to their protein.

Experiment [2] can be described thus: Cytotoxicity against human EC9706 cells after 72 hrs by SRB assay. As to conditions: EC9706, 72 h. The method in brief: as §1
The subject of experiment [3] is MGC-803. The experiment in a line: Cytotoxicity against human MGC803 cells after 72 hrs by SRB assay. Conditions: MGC-803, 72 h. The method in brief: as §1
For experiment [4], the system named is MGC-803. The experiment in a line: Cytotoxicity against human L-NAC-pretreated MGC803 cells incubated 2 hr post-L-NAC addition measured after 72 hrs by SRB assay. Put shortly: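 MGC-803 cells in DMEM/10% FBS, seeded 5000 cells/well, preincubated with or without 5 mM L-NAC (ROS scavenger) for 2 h before compound addition. Compound final 100 to 1.5625 μM (twofold series, <0.1% DMSO), 72 h. SRB readout after TCA fixation, OD 515 nm; IC50 (50% cell death) calculated.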

Activity calls are given as the source filed them. The calls are words filed in the database; no cut-off is given here.

Take `COc1cccc(COc2ccc(C(=O)c3c(OCc4cccc(OC)c4)cc(OC)cc3O[C@@H]3O[C@H](CO)[C@@H](O)[C@H](O)[C@H]3O)cc2)c1`: the IC50 in the experiment with PC-3 came to 6.92 µM; in experiment [1], 12.3 µM; in experiment [2], 20.9 µM; in the experiment on MGC-803 [3], 18.4 µM.

`COc1cc(OCC2CO2)c(C(=O)c2ccc(OCC3CO3)cc2)c(O[C@@H]2O[C@H](CO)[C@@H](O)[C@H](O)[C@H]2O)c1` (stereo partly drawn): the half-maximal inhibitory concentration (IC50) (with PC-3; in experiment [1]; in experiment [2]; with MGC-803 [3]) was over 100 µM each time.

As for `COc1cc(OC(C)=O)c(C(=O)c2ccc(OC(C)=O)cc2)c(O[C@@H]2O[C@H](COC(C)=O)[C@@H](OC(C)=O)[C@H](OC(C)=O)[C@H]2OC(C)=O)c1`, the IC50 worked out at 34.1 µM with PC-3, 50.7 µM in experiment [1], 86.1 µM in experiment [2] and 47.3 µM in the experiment on MGC-803 [3].

With `COc1cc(O)c(C(=O)c2ccc(O)cc2)c(O[C@@H]2O[C@H](COC(C)=O)[C@@H](O)[C@H](O)[C@H]2O)c1` [MAHKOSIDE B], the IC50 (with PC-3; in experiment [1]; in experiment [2]; in the experiment on MGC-803 [3]) was over 100 µM throughout.

For the compound `COc1cc(O)c(C(=O)c2ccc(OCc3ccccc3)cc2)c(OCc2ccccc2)c1`, the half-maximal inhibitory concentration (IC50) (with PC-3; in experiment [1]; in experiment [2]; in the experiment on MGC-803 [3]) was over 100 µM throughout.

As for `CCCCOc1ccc(C(=O)c2c(OCCCC)cc(OC)cc2O[C@@H]2O[C@H](CO)[C@@H](O)[C@H](O)[C@H]2O)cc1`, the IC50 in the experiment with PC-3 turned out to be 32 µM; in experiment [1], 29 µM; in experiment [2] it was 41.8 µM; in the experiment on MGC-803 [3] it was 49.2 µM.

On to `COc1cc(OC(=O)c2ccccc2)c(C(=O)c2ccc(OC(=O)c3ccccc3)cc2)c(O[C@@H]2O[C@H](COC(=O)c3ccccc3)[C@@H](OC(=O)c3ccccc3)[C@H](OC(=O)c3ccccc3)[C@H]2OC(=O)c2ccccc2)c1`, for which the concentration for half-maximal inhibition (IC50) (with PC-3; in experiment [1]; in experiment [2]; in the experiment with MGC-803 [3]) was over 100 µM in each case.

For the compound `COc1cc(OCCCN2CCCCC2)c(C(=O)c2ccc(OCc3ccccc3)cc2)c(OCc2ccccc2)c1`, the half-maximal inhibitory concentration (IC50) with PC-3 came to 3.47 µM; in experiment [1] it was 5.14 µM; in experiment [2] it was 4.97 µM; in the experiment with MGC-803 [3], 3.12 µM. The result in the experiment on MGC-803 [4] was Active.

Regarding `COc1cc(OCCCBr)c(C(=O)c2ccc(OCc3ccccc3)cc2)c(OCc2ccccc2)c1`, the half-inhibitory concentration (IC50) (with PC-3; in experiment [1]; in experiment [2]; in the experiment on MGC-803 [3]) was over 100 µM in each case.

For `CCCC(=O)OC[C@H]1O[C@@H](Oc2cc(OC)cc(OC(=O)CCC)c2C(=O)c2ccc(OC(=O)CCC)cc2)[C@H](OC(=O)CCC)[C@@H](OC(=O)CCC)[C@@H]1OC(=O)CCC`, the concentration for half-maximal inhibition (IC50) (in the experiment with PC-3; in experiment [1]; in experiment [2]; with MGC-803 [3]) was over 100 µM in each case.

For `COc1cc(OCc2ccccc2)c(C(=O)c2ccc(OCc3ccccc3)cc2)c(O[C@@H]2O[C@H](CO)[C@@H](O)[C@H](O)[C@H]2O)c1`, the half-inhibitory concentration (IC50) was found to be 28.9 µM in the experiment with PC-3, 22.7 µM in experiment [1], 41.1 µM in experiment [2] and 44.3 µM in the experiment with MGC-803 [3].

In the case of `COc1ccc(COc2ccc(C(=O)c3c(OCc4ccc(OC)cc4)cc(OC)cc3O[C@@H]3O[C@H](CO)[C@@H](O)[C@H](O)[C@H]3O)cc2)cc1`, the IC50 was 11.7 µM with PC-3, 17.1 µM in experiment [1], 20.5 µM in experiment [2] and 28.2 µM with MGC-803 [3].

For `CCOc1ccc(C(=O)c2c(OCC)cc(OC)cc2O[C@@H]2O[C@H](CO)[C@@H](O)[C@H](O)[C@H]2O)cc1`, the IC50 (in the experiment with PC-3; in experiment [1]; in experiment [2]; in the experiment on MGC-803 [3]) was over 100 µM in each case.

On to `COc1cc(OCCCBr)c(C(=O)c2ccc(OCCCBr)cc2)c(O[C@@H]2O[C@H](CO)[C@@H](O)[C@H](O)[C@H]2O)c1`, for which the half-maximal inhibitory concentration (IC50) in the experiment with PC-3 worked out at 40 µM; in experiment [1], 23.1 µM; in experiment [2], 31.3 µM; in the experiment with MGC-803 [3], 53.8 µM.

`C=CCOc1ccc(C(=O)c2c(OCC=C)cc(OC)cc2O[C@@H]2O[C@H](CO)[C@@H](O)[C@H](O)[C@H]2O)cc1`: the half-inhibitory concentration (IC50) (in the experiment on PC-3; in experiment [1]; in experiment [2]; in the experiment on MGC-803 [3]) was over 100 µM in each case.

`COc1cc(OC)c(C(=O)c2ccc(O)cc2)c(O[C@@H]2O[C@H](CO)[C@@H](O)[C@H](O)[C@H]2O)c1`: the half-maximal inhibitory concentration (IC50) (with PC-3; in experiment [1]; in experiment [2]; in the experiment with MGC-803 [3]) was over 100 µM each time.

Turning to `COc1cc(O)c(C(=O)c2ccc(O)cc2)c(O[C@@H]2O[C@H](CO)[C@@H](O)[C@H](O)[C@H]2O)c1` [MAHKOSIDE A], the half-inhibitory concentration (IC50) (in the experiment with PC-3; in experiment [1]; in experiment [2]; in the experiment on MGC-803 [3]) was over 100 µM in each case.

On to `COc1cc(OC(=O)c2ccc(Cl)cc2)c(C(=O)c2ccc(OC(=O)c3ccc(Cl)cc3)cc2)c(O[C@@H]2O[C@H](COC(=O)c3ccc(Cl)cc3)[C@@H](OC(=O)c3ccc(Cl)cc3)[C@H](OC(=O)c3ccc(Cl)cc3)[C@H]2OC(=O)c2ccc(Cl)cc2)c1`, for which the half-maximal inhibitory concentration (IC50) (with PC-3; in experiment [1]; in experiment [2]; with MGC-803 [3]) was over 100 µM in each case.
